The list is not random: actives were taken first. Their share in the collection is about 3%.
sEH act = activators of human soluble epoxide hydrolase; activation, % at 2 µM; purified human sEH enzymatic activity, activator screen; AID 717; 91,000 compounds, 0.04% hits; P34913; in the data active = activation above about 37%
Target sequence (P34913 whole entry, looked up): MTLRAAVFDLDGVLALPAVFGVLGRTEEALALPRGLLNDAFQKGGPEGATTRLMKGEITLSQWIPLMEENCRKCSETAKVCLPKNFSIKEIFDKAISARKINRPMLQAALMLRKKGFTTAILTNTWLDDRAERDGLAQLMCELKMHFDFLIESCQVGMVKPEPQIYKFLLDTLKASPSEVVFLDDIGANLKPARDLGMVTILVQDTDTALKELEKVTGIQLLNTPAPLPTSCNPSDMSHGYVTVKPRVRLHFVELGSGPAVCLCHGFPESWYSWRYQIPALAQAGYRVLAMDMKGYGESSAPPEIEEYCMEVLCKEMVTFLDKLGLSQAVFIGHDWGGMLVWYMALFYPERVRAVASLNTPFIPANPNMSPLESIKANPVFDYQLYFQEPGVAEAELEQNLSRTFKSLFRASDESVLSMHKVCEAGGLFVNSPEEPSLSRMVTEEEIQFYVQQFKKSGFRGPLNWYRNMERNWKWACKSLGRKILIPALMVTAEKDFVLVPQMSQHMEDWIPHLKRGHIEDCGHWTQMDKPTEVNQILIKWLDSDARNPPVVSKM
sdo1 growth = restores growth of sdo1-depleted yeast | S. cerevisiae sdo1-depleted JHY4D growth rescue, OD600 30 h; active compounds read high; pdr5 snq2 efflux-pump mutant strain | z-score at 10 µM | 140,000 compounds, 0.21% hits;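 active = z-score above 3 at both the 24 hr and the 30 hr optical density reads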
Measles CPE = protection of cells from measles virus. Measles virus-infected cells, CPE protection, absorbance. 140,000 compounds, 1.5% hits. protection (pct of control), % at 4 µM; in the data active = protection mostly above about 24%, no sharp cut-off; inactive = mostly below about 26%
Yeast lifespan up = yeast lifespan extension; S. cerevisiae growth with nicotinamide, OD615; deaD strain in restrictive glucose medium; inhibition of the nicotinamide effect, % at 10 µM; 130,000 compounds, 0.68% hits;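 active = inhibition above a set limit, placed 3 SD over the median of all compounds, cut at about 26% in these data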
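Assay system: DeaD-strain S. cerevisiae. Medium: CSMM-D glucose medium, restrictive. Reagent: nicotinamide, 1.5 mM, co-present with compound. Compound: 10 µM single point, 0.25% DMSO. Schedule: culture preincubation 4 h, compound exposure 48 h, both 30 °C. Detection: absorbance at 615 nm.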
sEH inhibitor = inhibitors of human soluble epoxide hydrolase; recombinant human sEH enzymatic activity assay; inhibition, % at 2 µM; 91,000 compounds, 0.34% hits; AID 707; in the data active = inhibition above about 80%
Yeast growth inh = yeast BB579 growth reduction in restrictive medium; S. cerevisiae BB579 growth, OD615, 48 h; inhibition, % at 10 µM; 140,000 compounds, 0.51% hits; AID 804;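 active = inhibition above a set limit, 3 SD over the mean compound inhibition, cut at about 44% in these data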
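controls = amphotericin B 10 µg/mL, positive | assay system = DeaD yeast strain BB579 | schedule = 48 h compound exposure at 30 °C after 4 h preincubation | detection = OD615 turbidity measurement | medium = restrictive CSMM-D medium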
Each line names hits and unclear results; the compound was inactive in the other large screens.

Oc1ccc2ccccc2c1/C=N/c1nccs1	Yeast lifespan up 75
CS(=O)(=O)c1nc(-c2ccccc2)cc(C(F)(F)F)n1	Yeast lifespan up 75 (no result: sEH act, sEH inhibitor)
CCNC(=S)Nc1ccccc1-c1ccccc1	none (no result: sEH act, sEH inhibitor)
COc1ccc(S(=O)(=O)Cc2ccc(C(=O)NCc3ccc(F)cc3)o2)cc1	Measles CPE 32
COc1ccc(N2C(=O)CC(N3CCC(O)(c4ccc(Cl)cc4)CC3)C2=O)cc1 (stereo not drawn)	Measles CPE 26
CCOC(=O)C(C)c1nc2ccccc2[nH]c1=O (stereo not drawn)	Measles CPE 25
CC(Cc1cccs1)NC(=O)Nc1cccc(Cl)c1 (stereo not drawn)	sEH inhibitor 84
CN(C)S(=O)(=O)c1ccc(C(=O)Nc2nc(-c3cc4ccccc4o3)cs2)cc1	Yeast lifespan up 28 (no result: sEH act, sEH inhibitor)
CCOC(=O)CN(Cc1sccc1C)C(=O)Nc1ccc(OCC)cc1	none (no result: sEH act, sEH inhibitor)
O=C(O)c1ccccc1Nc1ccccc1C(=O)O	none
O=C(c1ccc(Cl)cc1)c1c[nH]cc1-c1ccccc1	none (no result: Yeast lifespan up)
COc1ccc(CCNS(=O)(=O)c2ccc3c(c2)CC(C)N3C(C)=O)cc1OC (stereo not drawn)	Measles CPE 38 (no result: sEH act, sEH inhibitor)
C=CCN1C(=O)CSc2ccc(C(=O)N3CCC(C)CC3)cc21	none
O=C(NCCc1ccc(Cl)cc1)/C(=C/c1cccnc1)NC(=O)c1ccccc1	none (no result: sEH act, sEH inhibitor)
O=C(COC(=O)CCCNC(=O)c1ccc(Cl)cc1)Nc1ccc(Br)cc1	Measles CPE 112 (no result: sEH act, sEH inhibitor)
CCc1cc(C(=O)Cc2ccc(F)cc2)c(O)cc1O	none (no result: sEH act, sEH inhibitor)
Cc1cc(=O)oc2cc(OCc3ccc(C(=O)OCC(=O)Nc4ccccc4OC(F)F)cc3)ccc12	none (no result: sEH act, sEH inhibitor)
CC(=O)C1=C(C)N(Cc2ccccc2)C(=O)N[C@H]1c1cccc(C(F)(F)F)c1	none (no result: sEH act, sEH inhibitor)
O=C(Nc1ccc(Cl)cc1)Nc1ccc(N2CCOCC2)cc1	none
CCNc1nc(ON=C(C)C)nc(N(C)C)n1	none (no result: sEH act, sEH inhibitor)
Cc1nc2ccccn2c1C(=O)NN=C1C2CC3CC(C2)CC1C3	Measles CPE 38, Yeast lifespan up 38 (no result: sEH act, sEH inhibitor)
O=C(Oc1c(Cl)cc(Cl)c2cccnc12)c1cccc([N+](=O)[O-])c1	Yeast growth inh 100 (no result: sEH act, sEH inhibitor)
O=C(O)c1ccccc1-c1ccccc1C(=O)NCCCO	sEH act 37
COc1cccc2c1C(=O)C=C(C)C2=O	none (no result: sEH act, sEH inhibitor)
CCOCCn1c(COc2ccc(C)cc2)nc2ccccc21	Measles CPE 29 (no result: sEH act, sEH inhibitor)
COc1ccccc1N1CCN(C(=O)c2ccc3c(Cl)c4c(nc3c2)CCCC4)CC1	Yeast lifespan up 28 (no result: sEH act, sEH inhibitor)
N#CC(C#N)=C1NC2(CCCC2)Cc2ccccc21	none (no result: sEH act, sEH inhibitor)
CC[n+]1c(/C=C2/C=C(C)CC(C)(C)C2)sc2ccc(OC)cc21	none
CN(C)c1ccc(/C=C/c2cc[n+](C)cc2)cc1	Measles CPE 49
[O-][n+]1onc2c3cc(-c4ccccc4)nnc3ccc21	none
O=C(Nc1ccc(Cl)c(Cl)c1)N1CCSCC1	sEH inhibitor 82 (no result: Yeast lifespan up)
Cc1nn(-c2ccccc2)c(Cl)c1/C=N/NC(=O)c1cccnc1	Measles CPE 44 (no result: sEH act, sEH inhibitor)
CNC(=O)COc1ncnc2sccc12	none
CC(C)CC(=O)Nc1cc(NC(=O)CC(C)C)cc(C(=O)NC(C)(C)C)c1	none
CCCCCCCN=CC1=C(O)CC(c2ccccc2)CC1=O (stereo not drawn)	none (no result: sEH act, sEH inhibitor)
O=C(O)CCN1CC2([N+](=O)[O-])C=CC(=O)C([N+](=O)[O-])(C1)C2CC(=O)c1ccccc1 (stereo not drawn)	none (no result: sEH act, sEH inhibitor)
COc1ccccc1NC(=O)c1ccc(NC(=O)COC(=O)C2CCCCC2)cc1	Measles CPE 49 (no result: sEH act, sEH inhibitor)
Cc1cc2c(c(=O)o1)C(CC(C)C)C(C#N)=C(N)O2 (stereo not drawn)	none
CCOC(=O)c1[nH]c2ccc(OCC)cc2c1NC(=O)CN1CCC2(CC1)OCCO2	Yeast lifespan up 57
CC1CC(C)CN(C(=O)C2CCCN(S(=O)(=O)c3cccc4nonc34)C2)C1 (stereo not drawn)	Measles CPE 53
CCCCCNc1c(C(=O)OCC)c(=O)[nH]c2ccccc12	Measles CPE 36 (no result: sEH act, sEH inhibitor)
COCCCNC(=O)CN(c1ccc(OC)cc1)S(=O)(=O)c1ccc(NC(C)=O)cc1	Measles CPE 53
CCOc1ccc(N(CC(=O)Nc2ccc(OC)cc2)S(C)(=O)=O)cc1	Measles CPE 48
O=[N+]([O-])c1cc(S(=O)(=O)N2CCCC2)ccc1O	none (no result: sEH act, sEH inhibitor)
O=C(/C=C/c1cccc([N+](=O)[O-])c1)Nc1cccc(NC(=O)c2cccs2)c1	none (no result: sEH act, sEH inhibitor)
O=C1c2cccc3c([N+](=O)[O-])ccc(c23)C(=O)N1c1ccc(Cl)cn1	Yeast lifespan up 33
Cc1ccc(/C=N/N2CCN(Cc3cccc4ccccc34)CC2)o1	none
NC(=O)Cn1c(S(=O)(=O)Cc2ccccc2)nc2ccccc21	none (no result: sdo1 growth, Measles CPE, Yeast lifespan up, Yeast growth inh)
S=c1sc(SCCOc2ccccc2)nn1-c1ccccc1	Measles CPE 93 (no result: sEH act, sEH inhibitor)
CN1CSC2=C(C#N)C(c3cccc(OCc4ccccc4)c3)CC(=O)N2C1 (stereo not drawn)	Measles CPE 63
O=C(CN1N=C(c2ccc(Cl)cc2)CCC1=O)NCCN1CCc2ccccc2C1	none (no result: sEH act, sEH inhibitor)
CC(=O)c1cccc(NC(=O)c2ccc3c(Cl)c4c(nc3c2)CCCC4)c1	none (no result: sEH act, sEH inhibitor)
CC(c1ccco1)N(C(=O)c1ccccc1NS(=O)(=O)c1ccc(Cl)cc1)c1ccccn1 (stereo not drawn)	none (no result: sEH act, sEH inhibitor)
CCn1c(COc2ccccc2)nnc1SCC(=O)Nc1cc(C)ccc1OC	none
CSc1ccccc1NC(=O)Cn1c(-c2cscn2)nc2ccccc21	Measles CPE 96
O=c1c2c3c(sc2nc2n1CCCC2)CCCC3	none (no result: Yeast lifespan up)
CCCCC(=O)Nc1ccccc1C(=O)N1CCOCC1	Measles CPE 37 (no result: Yeast lifespan up)
COc1ccc(C(=O)Oc2cccc(/C=N/NC(N)=S)c2)cc1	none (no result: sEH act, sEH inhibitor)
CC(=O)C1=C(C)N(Cc2ccccc2)C(=O)N[C@@H]1c1cccc(C(F)(F)F)c1	Yeast lifespan up 29 (no result: sEH act, sEH inhibitor)
O=c1c2c([N+](=O)[O-])cc([N+](=O)[O-])cc2sn1-c1ccc(Br)cc1	Yeast growth inh 45 (no result: sEH act, sEH inhibitor)
CCCCNC(=O)[C@H](CSCc1ccccc1)N1Cc2ccccc2C1=O	none (no result: sEH act, sEH inhibitor)
O=C(Nc1ccc(Cl)cc1)N1CCSCC1	none
CC1=C/C(=N\Nc2ccccc2[N+](=O)[O-])CC(C)(C)C1	none (no result: sEH act, sEH inhibitor)
Cc1ccccc1-c1nc(CN2CCC(C(=O)NCCC3=CCCCC3)CC2)c(C)o1	sEH inhibitor 93 (no result: Measles CPE)
O=C(O)c1ccccc1C(=O)NNc1ccc(Cl)cc1	Yeast growth inh 93
O=C(COc1ccccc1)N1CCN(C(=O)c2ccco2)CC1	none
Cc1ccc(S(=O)(=O)N2CCOCC2)cc1NC(=O)COC(=O)c1cc(=O)c2ccccc2o1	none (no result: sEH act, sEH inhibitor)
